Source: ChEMBL document CHEMBL1156597, “Structure-activity relationship of kahalalide F synthetic analogues” (J Med Chem, 2008)

Columns and labels:
DU-145 = experiment: Cytotoxicity against human DU145 cells after 48 hrs by SRB assay; assay type: functional, cell-based; conditions: Homo sapiens, DU-145, 48 h; for CC50: read-out: LC50 (the source's name)
Procedure, shortened: (§1)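 Cells grown in RPMI 1640 with 10% FBS and penicillin/streptomycin at 37 °C and 5% CO₂, trypsinized, then seeded at 5 × 10³/well. After 18 h drug-free attachment, samples in DMSO/EtOH/PBS (0.5:0.5:99) were added for 48 h continuous exposure. Cells were fixed with cold TCA (1 h, 4 °C) and stained with SRB (10 min). Tris-solubilized stain read at 490 nm. Triplicate wells, mean ± SD; GI₅₀ derived.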

LNCaP = experiment: Cytotoxicity against human LNcaP cells after 48 hrs by SRB assay; assay type: functional; conditions: for CC50: read-out: LC50 (the source's name); procedure, shortened: as §1
[1] = Cytotoxicity against human IGROV cells after 48 hrs by SRB assay; assay type: functional; conditions: for CC50: read-out: LC50 (the source's name); procedure, shortened: as §1
[2] = Cytotoxicity against human IGROV-ET cells after 48 hrs by SRB assay; assay type: functional; conditions: for CC50: read-out: LC50 (the source's name); procedure, shortened: as §1
SK-BR-3 = experiment: Cytotoxicity against human SKBR3 cells after 48 hrs by SRB assay; assay type: functional; conditions: SK-BR-3, 48 h; for CC50: read-out: LC50 (the source's name); for GI50: read-out: GI50; procedure, shortened: as §1
SK-MEL-28 = experiment: Cytotoxicity against human SK-MEL-28 cells after 48 hrs by SRB assay; assay type: functional, cell-based; conditions: Homo sapiens, SK-MEL-28, 48 h; for CC50: read-out: LC50 (the source's name); procedure, shortened: as §1
A549 = experiment: Cytotoxicity against human A549 cells after 48 hrs by SRB assay; assay type: functional, cell-based; conditions: Homo sapiens, A549, 48 h; procedure, shortened: as §1
K562 = experiment: Cytotoxicity against human K562 cells after 48 hrs by SRB assay; assay type: functional; conditions: K562, 48 h; for CC50: read-out: LC50 (the source's name); procedure, shortened: as §1
PANC-1 = experiment: Cytotoxicity against human PANC1 cells after 48 hrs by SRB assay; assay type: functional; conditions: PANC-1, 48 h; for CC50: read-out: LC50 (the source's name); procedure, shortened: as §1
HT-29 = experiment: Cytotoxicity against human HT29 cells after 48 hrs by SRB assay; assay type: functional, cell-based; conditions: Homo sapiens, HT-29, 48 h; for CC50: read-out: LC50 (the source's name); procedure, shortened: as §1
LoVo [3] = experiment: Cytotoxicity against human LoVo cells after 48 hrs by SRB assay; assay type: functional; conditions: for CC50: read-out: LC50 (the source's name)
HeLa = experiment: Cytotoxicity against human HeLa cells after 48 hrs by SRB assay; assay type: functional; conditions: for CC50: read-out: LC50 (the source's name); procedure, shortened: as §1
[4] = Cytotoxicity against human HeLa-APL cells after 48 hrs by SRB assay; assay type: functional; procedure, shortened: as §1
LoVo [5] = experiment: Cytotoxicity against human doxorubicin resistant LoVo cells after 48 hrs by SRB assay; assay type: functional; procedure, shortened: as §1

## C/C=C1\NC(=O)[C@H](Cc2ccccc2)NC(=O)[C@@H](C(C)C)NC(=O)[C@@H]([C@H](C)CC)NC(=O)[C@H](NC(=O)[C@H](NC(=O)[C@H](CCCN)NC(=O)[C@H]2CCCN2C(=O)[C@H](NC(=O)CNC(=O)[C@@H](NC(=O)[C@H](NC(=O)CCCC(C)C)C(C)C)[C@@H](C)O)C(C)C)[C@H](C)CC)[C@H](C)OC(=O)[C@H](C(C)C)NC1=O
DU-145
  CC50: 1700 nM
LNCaP
  GI50: 3050 nM
  TGI: 3320 nM
  CC50: 1580 nM
[1]
  CC50: 649 nM
[2]
  CC50: 722 nM
SK-BR-3
  CC50: 2850 nM
SK-MEL-28
  CC50: 1480 nM
A549
  LC50: 1960 nM
K562
  GI50: 2570 nM
  TGI: 3120 nM
  CC50: 2500 nM
PANC-1
  CC50: 2600 nM
HT-29
  CC50: 911 nM
LoVo [3]
  GI50: 10700 nM
  TGI: 9720 nM
  CC50: 4920 nM
HeLa
  CC50: 1070 nM
[4]
  LC50 (concentration giving 50% net cell kill): 1360 nM

## C/C=C1\NC(=O)[C@H](Cc2ccccc2)NC(=O)[C@@H](C(C)C)NC(=O)[C@@H]([C@H](C)CC)NC(=O)[C@H](NC(=O)[C@H](NC(=O)[C@H](CCCN)NC(=O)[C@H]2CCCN2C(=O)[C@H](NC(=O)[C@@H](NC(=O)[C@@H](NC(=O)[C@H](NC(=O)CC[C@@H](C)[C@H]2CC[C@H]3[C@@H]4CC[C@@H]5C[C@H](OC(=O)C(F)(F)F)CC[C@]5(C)[C@H]4CC[C@]23C)C(C)C)[C@@H](C)O)C(C)C)C(C)C)[C@H](C)CC)[C@H](C)OC(=O)[C@H](C(C)C)NC1=O
DU-145
  GI50: 524 nM
  CC50: 568 nM
DU-145; read-out: GI50
  GI50: 394 nM
LNCaP
  GI50: 851 nM
  TGI: 912 nM
  CC50: 980 nM
[1]
  GI50: 500 nM
  CC50: 404 nM
[1]; read-out: GI50
  GI50: 375 nM
[2]
  GI50: 406 nM
  CC50: 468 nM
[2]; read-out: GI50
  GI50: 352 nM
SK-BR-3
  TGI: 166 nM
  GI50: 118 nM
  CC50: 233 nM
SK-MEL-28
  GI50: 190 nM
  CC50: 172 nM
SK-MEL-28; read-out: GI50
  GI50: 209 nM
A549
  GI50: 949 nM
  LC50: 851 nM
A549; read-out: GI50
  GI50: 1060 nM
K562
  GI50: 967 nM
  TGI: 795 nM
  CC50: 1170 nM
PANC-1
  GI50: 1640 nM
  TGI: 1440 nM
  CC50: 1440 nM
HT-29
  GI50: 387 nM
  TGI: 450 nM
  CC50: 761 nM
LoVo [3]
  GI50: 340 nM
  TGI: 374 nM
  CC50: 795 nM
LoVo [5]
  GI50: 227 nM
  TGI: 220 nM
LoVo [5]; read-out: LC50 (the source's name)
  CC50: 211 nM
HeLa
  GI50: 1070 nM
  TGI: 978 nM
  CC50: 886 nM
[4]
  GI50: 1040 nM
  LC50 (concentration giving 50% net cell kill): 638 nM
  TGI: 802 nM

## C/C=C1\NC(=O)[C@H](Cc2ccccc2)NC(=O)[C@@H](C(C)C)NC(=O)[C@@H]([C@H](C)CC)NC(=O)[C@H](NC(=O)[C@H](NC(=O)[C@H](CCCN)NC(=O)[C@H]2CCCN2C(=O)[C@H](NC(=O)[C@@H](NC(=O)[C@@H](NC(=O)[C@H](NC(=O)CCCC(C)C)C(C)C)[C@@H](C)O)C(C)C)C(C)C)[C@H](C)CC)CNC(=O)[C@H](C(C)C)NC1=O
DU-145
  CC50: 1670 nM
LNCaP
  CC50: 1550 nM
[1]
  CC50: 637 nM
[2]
  CC50: 710 nM
SK-BR-3
  TGI: 8040 nM
  GI50: 8660 nM
  CC50: 2810 nM
SK-MEL-28
  CC50: 1460 nM
A549
  LC50: 1930 nM
K562
  CC50: 2460 nM
PANC-1
  CC50: 2560 nM
HT-29
  CC50: 895 nM
LoVo [3]
  GI50: 11500 nM
  TGI: 9550 nM
  CC50: 4840 nM
HeLa
  CC50: 1050 nM
[4]
  LC50 (concentration giving 50% net cell kill): 1340 nM
